# Assay results from different studies.
# PPARA: Peroxisome proliferator-activated receptor alpha (PPARA, Homo sapiens, UniProt Q07869)
# gag-pol integrase: Gag-Pol polyprotein, integrase (gag-pol, Human immunodeficiency virus 1, UniProt P12497)
# Tumor necrosis factor receptor superfamily member 9: Tumor necrosis factor receptor superfamily member 9 (Homo sapiens, UniProt Q07011)
# CYP2D6: Cytochrome P450 2D6 (CYP2D6, Homo sapiens, UniProt P10635)
# Drd2: D(2) dopamine receptor (Drd2, Rattus norvegicus, UniProt P61169)
Compound,target,assay,system,conditions,quantity,result
CC(=O)N[C@@H](CC(C)C)C(=O)N[C@@H](CC(C)C)C(=O)N[C@@H](CC(C)C)C(=O)N[C@@H](CCCN=C(N)N)C(=O)N[C@H](C(=O)N[C@@H](CCCCN)C(=O)N[C@@H](CCCN=C(N)N)C(N)=O)C(C)C,"Proprotein convertase subtilisin/kexin type 7 (Homo sapiens, UniProt Q16549)","enzyme activity, inhibitor",,,Ki,1.52 µM
O=S(=O)(O)C(F)(F)C(F)(F)C(F)(F)C(F)(F)C(F)(F)C(F)(F)F,PPARA,"reporter gene, agonist, luciferase",,,EC50,61 µM
CC(C)C[C@H](NC(=O)[C@H](Cc1ccccc1)NC(=O)[C@H](Cc1ccc(O)cc1)NC(=O)CNC(=O)[C@H](CCCCN)NC(=O)[C@H](CO)NC(=O)[C@H](CCC(N)=O)NC(=O)CNC(=O)[C@@H](NC(=O)[C@H](CO)NC(=O)[C@@H]1CCCN1C(=O)[C@H](CO)NC(=O)[C@H](CCC(N)=O)NC(=O)[C@H](Cc1ccc(O)cc1)NC(=O)[C@H](CCC(=O)O)NC(=O)[C@H](C)NC(=O)[C@H](CCCCN)NC(=O)[C@@H](N)Cc1ccccc1)C(C)C)C(=O)N[C@@H](Cc1ccccc1)C(=O)N[C@@H](CCCNC(=N)N)C(=O)N1CCC[C@H]1C(=O)N[C@@H](CCCNC(=N)N)C(=O)N[C@@H](CC(N)=O)C(N)=O,"Neuromedin-U receptor 2 (NMUR2, Homo sapiens, UniProt Q9GZQ4)","inositol phosphate, agonist",,,EC50,0.00024 µM
O=C(O)[C@H](Cc1ccc2ccccc2c1)NC(=O)C1(c2ccc3ccccc3c2)CCN(CCC(F)(F)F)CC1,gag-pol integrase,"enzyme activity, inhibitor, TR-FRET",,,IC50,180 µM
O=C(O)CCC(c1ccccc1)(c1ccccc1)c1ccccc1,"Kinesin-like protein KIF11 (KIF11, Homo sapiens, UniProt P52732)","ATPase activity, inhibitor",,,IC50,> 28 µM
CCCC[C@@H]1NC(=O)[C@H](Cc2ccc(O)cc2)NC(=O)[C@@H]2CCCN2C(=O)[C@H](CC(=O)O)NC(=O)[C@H](C)NC(=O)[C@H](Cc2ccccc2)NC(=O)[C@@H]2CSCCC(=O)N3CN(CN(C3)C(=O)CCSC[C@@H](C(=O)N[C@@H](C)C(N)=O)NC1=O)C(=O)CCSC[C@H](NC(C)=O)C(=O)N[C@@H](CC(C)(C)C)C(=O)N1CCC[C@H]1C(=O)N[C@@H](CCC(=O)O)C(=O)N[C@H](CCCCNC(=O)CCc1cn(CCOCCOCCOCCOCCOCCC(=O)NCCCC[C@H]3NC(=O)[C@H](Cc4cccc5ccccc45)NC(=O)[C@@H]4CCCN4C(=O)[C@@H](NC(C)=O)CSCCC(=O)N4CN5CN(C4)C(=O)CCSC[C@H](NC3=O)C(=O)N[C@@H](CCSC)C(=O)N[C@@H](CCCCNC(=N)N)C(=O)N[C@@H](Cc3c[nH]cn3)C(=O)N[C@@H](Cc3c[nH]c4ccccc34)C(=O)N[C@@H](CO)C(=O)N[C@@H]([C@@H](C)O)C(=O)N3CCC[C@H]3C(=O)N3C[C@H](O)C[C@H]3C(=O)N[C@@H](Cc3c[nH]c4ccccc34)C(=O)N[C@H](C(N)=O)CSCCC5=O)nn1)C(=O)N1CCC[C@H]1C(=O)N[C@@H](Cc1ccc(O)cc1)C(=O)N2,Tumor necrosis factor receptor superfamily member 9,"binding, SPR",,,Kd,0.0032 µM
O=C(O)c1cc[c]([Hg][Cl])cc1,"Beta-lactamase TEM (bla, Escherichia coli, UniProt P62593)","enzyme activity, inhibitor",,,IC50,> 30 µM
Cc1c(C2(c3ccc(C(F)(F)F)nc3)CC2)c[nH]c1C(=O)NC(C)c1nc[nH]n1 (stereo not drawn),CYP2D6,"enzyme activity, inhibitor","human, liver microsomes",,IC50,17 µM
Clc1ccc(N2CCN(Cc3c[nH]c4ncccc34)CC2)cc1,Drd2,"ligand displacement, radioligand",,cell membranes,Ki,0.656 µM
CCCC[C@@H]1NC(=O)[C@H](Cc2ccc(O)cc2)NC(=O)[C@@H]2CCCN2C(=O)[C@H](CC(=O)O)NC(=O)[C@H](C)NC(=O)[C@H](Cc2ccccc2)NC(=O)[C@@H]2CSCCC(=O)N3CN(CN(C3)C(=O)CCSC[C@@H](C(=O)N[C@@H](C)C(N)=O)NC1=O)C(=O)CCSC[C@H](NC(C)=O)C(=O)N[C@@H](CC(C)(C)C)C(=O)N1CCC[C@H]1C(=O)N[C@@H](CCC(=O)O)C(=O)N[C@H](CCCCNC(=O)CCc1cn(CCOCCOCCOCCOCCOCCC(=O)N[C@H]3CSCCC(=O)N4CN5CN(C4)C(=O)CCSC[C@H](NC(=O)[C@@H](CCC(=O)O)NC(=O)[C@H](Cc4cccc6ccccc46)NC(=O)[C@@H]4CCCN4C3=O)C(=O)N[C@@H](CC(C)C)C(=O)N[C@@H](CCCCNC(=N)N)C(=O)N[C@@H](CC(=O)O)C(=O)N[C@@H](Cc3c[nH]c4ccccc34)C(=O)N[C@@H](CO)C(=O)N[C@@H]([C@@H](C)O)C(=O)N3CCC[C@H]3C(=O)N3C[C@H](O)C[C@H]3C(=O)N[C@@H](Cc3c[nH]c4ccccc34)C(=O)N[C@H](C(N)=O)CSCCC5=O)nn1)C(=O)N1CCC[C@H]1C(=O)N[C@@H](Cc1ccc(O)cc1)C(=O)N2,Tumor necrosis factor receptor superfamily member 9,"binding, SPR",,,Kd,0.0084 µM
O=C(O)[C@H](Cc1ccc2ccccc2c1)NC(=O)C1(c2ccc(F)cc2)CCN(CCC(F)(F)F)CC1,gag-pol integrase,"enzyme activity, inhibitor, TR-FRET",,,IC50,206 µM
CCCC[C@@H]1NC(=O)[C@H](Cc2ccc(O)cc2)NC(=O)[C@@H]2CCCN2C(=O)[C@H](CC(=O)O)NC(=O)[C@H](C)NC(=O)[C@H](Cc2ccccc2)NC(=O)[C@@H]2CSCCC(=O)N3CN(CN(C3)C(=O)CCSC[C@@H](C(=O)N[C@@H](CNC(=O)CCOCCOCCOCCOCCOCCn3cc(CCC(=O)N[C@H]4CSCCC(=O)N5CN6CN(C5)C(=O)CCSC[C@H](NC(=O)[C@@H](CC(=O)O)NC(=O)[C@H](Cc5cccc7ccccc57)NC(=O)[C@@H]5CCCN5C4=O)C(=O)N[C@@H](CCSC)C(=O)N[C@@H](CCCCNC(=N)N)C(=O)N[C@@H](CC(=O)O)C(=O)N[C@@H](Cc4c[nH]c5ccccc45)C(=O)N[C@@H](CO)C(=O)N[C@@H]([C@@H](C)O)C(=O)N4CCC[C@H]4C(=O)N4C[C@H](O)C[C@H]4C(=O)N[C@@H](Cc4c[nH]c5ccccc45)C(=O)N[C@H](C(N)=O)CSCCC6=O)nn3)C(N)=O)NC1=O)C(=O)CCSC[C@H](NC(C)=O)C(=O)N[C@@H](CC(C)(C)C)C(=O)N1CCC[C@H]1C(=O)N[C@@H](CCC(=O)O)C(=O)N[C@H](C)C(=O)N1CCC[C@H]1C(=O)N[C@@H](Cc1ccc(O)cc1)C(=O)N2,Tumor necrosis factor receptor superfamily member 9,"binding, SPR",,,Kd,0.0034 µM
O=S(=O)(O)C(F)(F)C(F)(F)C(F)(F)C(F)(F)C(F)(F)C(F)(F)C(F)(F)C(F)(F)F,PPARA,"reporter gene, agonist, luciferase",,,EC50,24 µM
O=C(O)[C@H](Cc1ccccc1)NC(=O)C1(c2ccc3ccccc3c2)CCN(Cc2ccccc2)CC1,gag-pol integrase,"enzyme activity, inhibitor, TR-FRET",,,IC50,353 µM
[Cd+2],"Protein phosphatase 1A (PPM1A, Homo sapiens, UniProt P35813, D38V)","enzyme activity, inhibitor, absorbance",,pH 8,Ki,0.47 µM
Cc1cc(SCc2sc(-c3ccc(C(F)(F)F)c(F)c3)nc2C)ccc1OCC(=O)O,PPARA,"reporter gene, antagonist, luciferase",,,IC50,37.4 µM
O=S(=O)(O)C(F)(F)C(F)(F)OC(F)(C(F)(F)F)C(F)(F)OC(F)C(F)(F)F (stereo not drawn),PPARA,"reporter gene, agonist, luciferase",,,EC50,24 µM
CC(C)Oc1cccnc1N(C)C1CCN(Cc2ccc(I)cc2)CC1,Drd2,"ligand displacement, radioligand",,cell membranes,Ki,0.085 µM
CCCC[C@@H]1NC(=O)[C@H](Cc2ccc(O)cc2)NC(=O)[C@@H]2CCCN2C(=O)[C@H](CC(=O)O)NC(=O)[C@H](C)NC(=O)[C@H](Cc2ccccc2)NC(=O)[C@@H]2CSCCC(=O)N3CN(CN(C3)C(=O)CCSC[C@@H](C(=O)N[C@@H](C)C(N)=O)NC1=O)C(=O)CCSC[C@H](NC(C)=O)C(=O)N[C@@H](CC(C)(C)C)C(=O)N1CCC[C@H]1C(=O)N[C@@H](CCC(=O)O)C(=O)N[C@H](CCCCNC(=O)CCc1cn(CCOCCOCCOCCOCCOCCC(=O)NCCCC[C@H]3NC(=O)[C@H](Cc4cccc5ccccc45)NC(=O)[C@@H]4CCCN4C(=O)[C@@H](NC(C)=O)CSCCC(=O)N4CN5CN(C4)C(=O)CCSC[C@H](NC3=O)C(=O)N[C@@H](CCSC)C(=O)N[C@@H](CCCCNC(=N)N)C(=O)N[C@@H](CCC(=O)O)C(=O)N[C@@H](Cc3c[nH]c4ccccc34)C(=O)N[C@@H](CO)C(=O)N[C@@H]([C@@H](C)O)C(=O)N3CCC[C@H]3C(=O)N3C[C@H](O)C[C@H]3C(=O)N[C@@H](Cc3c[nH]c4ccccc34)C(=O)N[C@H](C(N)=O)CSCCC5=O)nn1)C(=O)N1CCC[C@H]1C(=O)N[C@@H](Cc1ccc(O)cc1)C(=O)N2,Tumor necrosis factor receptor superfamily member 9,"binding, SPR",,,Kd,0.0072 µM
Cc1c(Cc2ccc(C(F)(F)F)nc2)c[nH]c1C(=O)NC(C)c1cnn(C)c1 (stereo not drawn),CYP2D6,"enzyme activity, inhibitor","human, liver microsomes",,IC50,12.7 µM
CC[C@H](C)[C@H](NC(=O)[C@H](CCCNC(=N)N)NC(=O)[C@H](CC(C)C)NC(=O)[C@@H](N)Cc1ccccc1)C(=O)N[C@@H](CCCNC(=N)N)C(=O)N1CCC[C@H]1C(=O)N[C@@H](CCCCN)C(=O)O,"Alpha-1B adrenergic receptor (ADRA1B, Homo sapiens, UniProt P35368)","cell-free assay, radioligand",,,Ki,6.9 µM
